Results: ChEMBL document CHEMBL4402601, “Discovery of a Silicon-Containing Pan-Genotype Hepatitis C Virus NS5A Inhibitor” (J Med Chem, 2020)

Tests used:
[1] = Half life in mouse at 10 mg/kg, po by UPLC-MS/MS analysis; assay type: ADME, organism-based; conditions: in vivo
Procedure, shortened: (§1)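 Overnight-fasted mice given a single 10 mg/kg oral dose in 2:2:96 (v/v) alcohol : Tween 80 : glucose injection. Plasma levels by UPLC-MS/MS. Bioavailability derived against a 2 mg/kg iv arm using the same formulation diluted 2.5 times with 10% glucose injection.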

Hepatitis C virus [2] = experiment: Antiviral activity against Hepatitis C virus subtype 1a H77 subgenomic replicon expressing NS5A L31V mutant infected in human HuH7 cells assessed as reduction in viral replication incubated for 3 days by luciferase reporter gene assay; assay type: functional, organism-based, Hepacivirus hominis; conditions: subtype 1a H77, Huh-7, 72 h
Procedure, shortened: (§2)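 NS5A resistance-associated variants introduced into GT1a-H77 or GT1b-Con1 replicons. In transient assays, each variant replicon was electroporated into a Huh-7-derived cell line. Inhibition measured as drop in luciferase signal. Percent inhibition computed per concentration; EC50 from 4-parameter logistic nonlinear fit. Fold resistance is variant EC50 relative to the matching reference replicon.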

Hepatitis C virus [3] = experiment: Antiviral activity against Hepatitis C virus subtype 4a subgenomic replicon expressing NS5A infected in human HuH7 cells assessed as reduction in viral replication incubated for 3 days by luciferase reporter gene assay; assay type: functional, organism-based, Hepacivirus hominis; conditions: Huh-7, 72 h
[4] = Volume of distribution in mouse at 2 mg/kg, iv by UPLC-MS/MS analysis; assay type: ADME, organism-based; conditions: in vivo
Procedure, shortened: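 Mice fasted overnight, given a single 2 mg/kg iv dose. Vehicle was the oral formulation (2:2:96 alcohol:Tween 80:glucose injection) diluted 2.5-fold with 10% glucose injection. Plasma concentrations measured by UPLC-MS/MS.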

[5] = Oral bioavailability in mouse at 10 mg/kg by UPLC-MS/MS analysis; assay type: ADME, organism-based; conditions: in vivo; procedure, shortened: as §1
[6] = Drug distribution in mouse plasma at 10 mg/kg, po incubated for 0.5 hrs by UPLC-MS/MS analysis; assay type: ADME, organism-based
Procedure, shortened: (§3)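 Oral dosing in mice and rats; compound measured in plasma and liver by UPLC-MS/MS at each time point, n = 3 (mean ± SD). LPR is mean liver concentration divided by mean plasma concentration.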

Hepatitis C virus [7] = experiment: Resistance index, ratio of EC50 for Hepatitis C virus subtype 1a H77 subgenomic replicon expressing NS5A Q30K mutant infected in human HuH7 cells to EC50 for Hepatitis C virus subtype 1a H77 subgenomic replicon expressing NS5A infected in human HuH7 cells; assay type: functional, Hepacivirus hominis
[8] = Cytotoxicity against human HuH7 cells assessed as reduction in cell viability incubated for 3 days by luciferase reporter gene assay; assay type: cell-based, Huh-7
[9] = Metabolic stability in mouse liver microsomes assessed as compound remaining at 1 uM incubated for 60 mins by UPLC-MS/MS analysis; assay type: ADME, Microsome; conditions: read-out: Stability
Procedure, shortened: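 Pooled mouse, rat or human liver microsomes (0.5 mg/mL) with 1 μM compound, 1 mM NADPH, 5 mM MgCl₂ and 100 mM potassium phosphate pH 7.4. Pre-incubated 5 min at 37 °C, started with NADPH, then run 60 min at 37 °C. Quenched with ice-cold acetonitrile containing internal standard; parent remaining measured by UPLC-MS/MS.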

[10] = Drug distribution in mouse liver at 10 mg/kg, po incubated for 24 hrs by UPLC-MS/MS analysis; assay type: ADME, organism-based; conditions: read-out: Drug uptake; procedure, shortened: as §3
Hepatitis C virus [11] = experiment: Resistance index, ratio of EC50 for Hepatitis C virus subtype 1a H77 subgenomic replicon expressing NS5A Y93C mutant infected in human HuH7 cells to EC50 for Hepatitis C virus subtype 1a H77 subgenomic replicon expressing NS5A infected in human HuH7 cells; assay type: functional, Hepacivirus hominis
Hepatitis C virus [12] = experiment: Resistance index, ratio of EC50 for Hepatitis C virus subtype 1b Con1 subgenomic replicon expressing NS5A L31V mutant infected in human HuH7 cells to EC50 for Hepatitis C virus subtype 1b Con1 subgenomic replicon expressing NS5A infected in human HuH7 cells; assay type: functional, Hepacivirus hominis
[13] = AUClast in mouse at 10 mg/kg, po by UPLC-MS/MS analysis; assay type: ADME, organism-based; conditions: in vivo; procedure, shortened: as §1
[14] = AUC (0 to 48 hrs) in dog at 5 mg/kg, po by UPLC-MS/MS analysis; assay type: ADME, organism-based, Canis lupus familiaris; set-up: time < 48 hr, dose 5 mg/kg, route oral; conditions: in vivo
Hepatitis C virus [15] = experiment: Antiviral activity against Hepatitis C virus subtype 1a H77 subgenomic replicon expressing NS5A M28T mutant infected in human HuH7 cells assessed as reduction in viral replication incubated for 3 days by luciferase reporter gene assay; assay type: functional, organism-based, Hepacivirus hominis; conditions: subtype 1a H77, Huh-7, 72 h; procedure, shortened: as §2
Hepatitis C virus [16] = experiment: Resistance index, ratio of EC50 for Hepatitis C virus subtype 1a H77 subgenomic replicon expressing NS5A M28T mutant infected in human HuH7 cells to EC50 for Hepatitis C virus subtype 1a H77 subgenomic replicon expressing NS5A infected in human HuH7 cells; assay type: functional, Hepacivirus hominis
Hepatitis C virus [17] = experiment: Antiviral activity against Hepatitis C virus subtype 1a H77 subgenomic replicon expressing NS5A L31M mutant infected in human HuH7 cells assessed as reduction in viral replication incubated for 3 days by luciferase reporter gene assay; assay type: functional, organism-based, Hepacivirus hominis; conditions: subtype 1a H77, Huh-7, 72 h; procedure, shortened: as §2
Hepatitis C virus [18] = experiment: Resistance index, ratio of EC50 for Hepatitis C virus subtype 1b Con1 subgenomic replicon expressing NS5A P32L mutant infected in human HuH7 cells to EC50 for Hepatitis C virus subtype 1b Con1 subgenomic replicon expressing NS5A infected in human HuH7 cells; assay type: functional, Hepacivirus hominis
[19] = Ratio of drug distribution in mouse liver to drug distribution in mouse plasma measured after 24 hrs by UPLC-MS/MS analysis; assay type: ADME, cell-free; procedure, shortened: as §3
[20] = Drug distribution in rat liver at 10 mg/kg, po incubated for 8 hrs by UPLC-MS/MS analysis; assay type: ADME, organism-based; conditions: read-out: Drug uptake; procedure, shortened: as §3
Hepatitis C virus [21] = experiment: Antiviral activity against Hepatitis C virus subtype 1b Con1 replicon expressing NS5A Y93H mutant infected in human HuH7 cells assessed as reduction in viral replication incubated for 3 days by luciferase reporter gene assay; assay type: functional, organism-based, Hepacivirus hominis; conditions: subtype 1b Con1, Huh-7, 72 h; procedure, shortened: as §2
[22] = Tmax in mouse at 10 mg/kg, po by UPLC-MS/MS analysis; assay type: ADME, organism-based; conditions: in vivo
Procedure, shortened: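 Mice fasted overnight, given a single 10 mg/kg oral dose in 2:2:96 (v/v) alcohol:Tween 80:glucose injection. Plasma concentrations measured by UPLC-MS/MS.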

Hepatitis C virus [23] = experiment: Antiviral activity against Hepatitis C virus subtype 3a subgenomic replicon expressing NS5A infected in human HuH7 cells assessed as reduction in viral replication incubated for 3 days by luciferase reporter gene assay; assay type: functional, organism-based, Hepacivirus hominis; conditions: Huh-7, 72 h
Procedure, shortened: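 HCV replicon cell assay; inhibition of replication read as decrease in luciferase signal. Percent inhibition computed at each compound concentration; EC50 (pM) from nonlinear regression fit to a 4-parameter logistic equation. Values are means of triplicate wells, with each experiment run at least twice.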

[24] = Toxicity in mouse assessed as effect on hepatological parameters at 300 mg/kg, po administered for 14 days and measured on day 14; assay type: organism-based; conditions: in vivo, 336 h
Procedure, shortened: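 Mice randomised after acclimation into two groups of 5 males and 5 females. Compound at 300 mg/kg or vehicle alone given once daily by oral gavage for 14 days. Clinical signs observed daily. Body weight and food intake recorded on day 1, then twice weekly. Animals killed after the 14th dose.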

Hepatitis C virus [25] = experiment: Resistance index, ratio of EC50 for Hepatitis C virus subtype 1a H77 subgenomic replicon expressing NS5A Q30E mutant infected in human HuH7 cells to EC50 for Hepatitis C virus subtype 1a H77 subgenomic replicon expressing NS5A infected in human HuH7 cells; assay type: functional, Hepacivirus hominis
Hepatitis C virus [26] = experiment: Resistance index, ratio of EC50 for Hepatitis C virus subtype 1b Con1 subgenomic replicon expressing NS5A L31W mutant infected in human HuH7 cells to EC50 for Hepatitis C virus subtype 1b Con1 subgenomic replicon expressing NS5A infected in human HuH7 cells; assay type: functional, Hepacivirus hominis

COC(=O)N[C@H](C(=O)N1CCC[C@H]1C(=O)Nc1ccc([C@@H]2CC[C@@H](c3ccc(NC(=O)[C@@H]4CCCN4C(=O)[C@@H](NC(=O)OC)[C@@H](C)OC)cc3)N2c2cc(F)c(N3CC[Si](C)(C)CC3)c(F)c2)cc1)[C@@H](C)OC
half-life [1]: 8 h | EC50 (Hepatitis C virus [2]): 0.027 nM | EC50 (Hepatitis C virus [3]): 0.00033 nM | Vd [4]: 1.56 L/kg | bioavailability [5]: 7.2% | concentration at 0.5 h [6]: 160 ng/mL | Ratio EC50 (Hepatitis C virus [7]): 30.5 | CC50 at 72 h [8]: > 50000 nM | remaining at 1 h, 1 µM [9]: 60.4% | concentration at 24 h [10]: 625 ng/g | Ratio EC50 (Hepatitis C virus [11]): >203 | Ratio EC50 (Hepatitis C virus [12]): 2.3 | AUClast [13]: 6446 ng/hr.ml | AUC [14]: 8020 ng·h/mL | EC50 (Hepatitis C virus [15]): 0.00237 nM | Ratio EC50 (Hepatitis C virus [16]): 1.9 | EC50 (Hepatitis C virus [17]): 0.0122 nM | Ratio EC50 (Hepatitis C virus [18]): 1 | Kp at 24 h [19]: 17.9 | concentration at 8 h [20]: 293 ng/g | EC50 (Hepatitis C virus [21]): 0.0204 nM | Tmax [22]: 7.3 h | EC50 (Hepatitis C virus [23]): 0.003 nM | Activity [24]: Non-Toxic | Ratio EC50 (Hepatitis C virus [25]): 175 | Ratio EC50 (Hepatitis C virus [26]): 11.4
